Measured values: ChEMBL document CHEMBL4818983, “Structure-activity relationship and hypoglycemic activity of tricyclic matrines with advantage of treating diabetic nephropathy” (Eur J Med Chem, 2020)
Calls of active or inactive are those of the source. The calls are words filed in the database; no cut-off is given here.

Assays:
[1] = Cytotoxicity against human HepG2 cells after 24 hrs by MTT assay; format: cell-based
Outline: (§1)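 HepG2 cells exposed to compound; cell growth measured; CC50 derived from the concentration–growth relationship.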

[2] = Acute toxicity in Kunming mouse assessed as effect on blood GOT level at 250 to 1000 mg/kg, po administered as single dose measured for 7 days; format: organism-based; details: in vivo, 168 h, dose 250-1000 mg/kg, time 7 day
Outline: (§2)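 Kunming mice each received one oral dose at 250, 500, 750 or 1000 mg·kg^-1 and were closely monitored for 7 days. At the end, blood was sampled and GOT, GPT, BUN and CRE were measured […] as liver and kidney function markers.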

[3] = Acute toxicity in Kunming mouse assessed as effect on blood GPT level at 250 to 1000 mg/kg, po administered as single dose measured for 7 days; format: organism-based; details: in vivo, 168 h, dose 250-1000 mg/kg, time 7 day; outline: as §2
[4] = Acute toxicity in Kunming mouse assessed as effect on blood BUN level at 250 to 1000 mg/kg, po administered as single dose measured for 7 days; format: organism-based; details: in vivo, 168 h, dose 250-1000 mg/kg, time 7 day; outline: as §2
[5] = Acute toxicity in Kunming mouse assessed as effect on blood CRE level at 250 to 1000 mg/kg, po administered as single dose measured for 7 days; format: organism-based; details: in vivo, 168 h, dose 250-1000 mg/kg, time 7 day; outline: as §2
Mus musculus [6] = experiment: Antidiabetic activity in KK-Ay mouse assessed as reduction in fasting blood glucose level at 50 mg/kg, po for 50 days by glucose oxidase method (reference value: 13.2 +/- 2.51 mM); format: functional; details: time 50 day
Outline: (§3)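 Lipogenic-diet KK-Ay mice given 50 or 100 mg/kg compound or 5 mg/kg rosiglitazone orally for 50 days, C57BL/6J as normal controls. Fasting blood glucose, glycosylated haemoglobin, AGE, insulin, HOMA-IR, cholesterol, LDL-c, TG, serum creatinine and BUN determined. Mean ± SD, 8-9 mice per group.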

Mus musculus [7] = experiment: Antidiabetic activity in KK-Ay mouse assessed as effect on glycosylated haemoglobin level at 50 mg/kg, po for 50 days by glucose oxidase method (reference value: 8.74 +/- 1.08%); format: functional; details: time 50 day; outline: as §3
Mus musculus [8] = experiment: Antidiabetic activity in KK-Ay mouse assessed as effect on glycosylated haemoglobin level at 100 mg/kg, po for 50 days by glucose oxidase method (reference value: 8.74 +/- 1.08%); format: functional; details: time 50 day; outline: as §3
Mus musculus [9] = experiment: Antidiabetic activity in KK-Ay mouse assessed as effect on HOMA-IR level at 100 mg/kg, […] by ELISA (reference value: 137 +/- 18.4); format: functional
Mus musculus [10] = experiment: Antidiabetic activity in KK-Ay mouse assessed as effect on cholesterol level at 50 mg/kg, […] by ELISA (reference value: 7.38 +/- 1.03 mM); format: functional
Mus musculus [11] = experiment: Antidiabetic activity in KK-Ay mouse assessed as effect on cholesterol level at 100 mg/kg, po for 24 hrs by ELISA (reference value: 7.38 +/- 1.03 mM); format: functional
Mus musculus [12] = experiment: Antidiabetic activity in KK-Ay mouse assessed as effect on LDL level at 100 mg/kg, po […] by ELISA (reference value: 1.11 +/- 0.24 mM); format: functional
Mus musculus [13] = experiment: Antidiabetic activity in KK-Ay mouse assessed as effect on Triglycerides level at 100 mg/kg, […] by ELISA (reference value: 4.01 +/- 1.83 mM); format: functional
Mus musculus [14] = experiment: Antidiabetic activity in KK-Ay mouse assessed as effect on serum Creatinine level at 50 mg/kg, po for 24 hrs by ELISA (reference value: 124 +/- 35.1 uM); format: functional
Mus musculus [15] = experiment: Antidiabetic activity in KK-Ay mouse assessed as effect on serum Creatinine level at 100 mg/kg, po for 24 hrs by ELISA (reference value: 124 +/- 35.1 uM); format: functional
Mus musculus [16] = experiment: Antidiabetic activity in KK-Ay mouse assessed as effect on BUN level at 50 mg/kg, po for 24 hrs by ELISA (reference value: 12.8 +/- 2.97 mM); format: functional
Mus musculus [17] = experiment: Anti-diabetic activity in overnight fasted diabetic KK-Ay mouse assessed as reduction in blood glucose AUC at 50 to 100 mg/kg, po measured after 35 days by oral glucose tolerance test; format: functional, organism-based; details: dose 50-100 mg/kg, time 35.0 day
Outline: (§4)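 KK-Ay mice orally treated with 50 or 100 mg/kg compound or 5 mg/kg rosiglitazone, C57BL/6J as normal controls. After 35 days of treatment, oral glucose tolerance test and insulin tolerance test run. Blood glucose plotted against time, AUC calculated. Mean ± SD, 8-9 mice per group.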

Mus musculus [18] = experiment: Anti-diabetic activity in overnight fasted diabetic KK-Ay mouse assessed as reduction in blood glucose AUC at 5 mg/kg, po […] measured after 35 days by oral glucose tolerance test; format: functional, organism-based; outline: as §4
Mus musculus [19] = experiment: Anti-diabetic activity in overnight fasted diabetic KK-Ay mouse assessed as increase in insulin responsiveness by measuring blood glucose at 50 to 100 mg/kg, po measured after 35 days by insulin tolerance test; format: functional, organism-based; details: dose 50-100 mg/kg, time 35.0 day; outline: as §4
[20] = Effect on high fat diet-fed KK-Ay mouse model of obesity and diabetes assessed as water intake at 100 mg/kg, po (reference value: 21.2 +/- 4.17 ml/day); format: ADME, organism-based; details: in vivo
Outline: (§5)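 KK-Ay mice on lipogenic diet, with C57BL/6J mice as normal controls, dosed orally at 50 or 100 mg/kg (test) or 5 mg/kg (RGZ). Food intake (g/day), water intake (mL/day) and body weight recorded before and after treatment; body weight gain calculated. Mean±SD, 8-9 mice per group.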

[21] = Effect on high fat diet-fed KK-Ay mouse model of obesity and diabetes assessed as total body weight gain at 50 mg/kg, po (reference value: 43.5 +/- 5.24 g); format: ADME, organism-based; details: in vivo; outline: as §5
[22] = Effect on high fat diet-fed KK-Ay mouse model of obesity and diabetes assessed as total body weight gain at 100 mg/kg, po (reference value: 43.5 +/- 5.24 g); format: ADME, organism-based; details: in vivo; outline: as §5
Mus musculus [23] = species: Mus musculus; experiment: Anti-diabetic activity in high fat diet-fed C57BL/6J mouse model of obesity and diabetes assessed as reduction in urine glucose level measured after 24 hrs; format: functional, organism-based
Outline: (§6)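 Before study end, 24-h urine collected from C57BL/6J controls and KK-Ay mice (untreated, oral 50 or 100 mg/kg compound, or 5 mg/kg rosiglitazone). Volume, glucose, total protein and microalbumin measured by kits. Mean ± SD, 8-9 mice per group, vs C57BL/6J or untreated KK-Ay.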

Mus musculus [24] = species: Mus musculus; experiment: Anti-diabetic activity in high fat diet-fed C57BL/6J mouse model of obesity and diabetes assessed as […] in total protein level in urine measured after 24 hrs; format: functional, organism-based; outline: as §6
HepG2 [25] = experiment: Increase in glucose consumption in human HepG2 cells at 10 to 40 uM measured after 24 hrs; format: functional, cell-based; details: dose 10-40 µM
Outline: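 HepG2 cells treated 24 h at the indicated concentrations; RGZ as reference. Supernatants used for glucose consumption and lactate release; lysed cells used for ATP, normalized to protein content. Mean ± SD of 3 or 4 separate experiments; compared with DMSO.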

HepG2 [26] = experiment: Cytotoxicity against human HepG2 cells upto 160 uM after 24 hrs by MTT assay; format: cell-based; details: hepg2, 24 h; outline: as §1
HepG2 [27] = experiment: Induction of glycolysis in human HepG2 cells assessed as increase in lactate release at 10 to 40 uM measured after 24 hrs; details: dose 10-40 µM

For `CCCC[C@@H]1[C@H]2CCCN3CCC[C@@H](CN1S(=O)(=O)c1ccc(C(F)(F)F)cc1)[C@@H]23`, the CC50 at 24 h [1] was 642 µM, the Activity [2] was “Non-Toxic” and the Activity [3] was “Non-Toxic”. The Activity [4] was “Non-Toxic”, the Activity [5] was “Non-Toxic” and the Activity (Mus musculus [6]) was 9.44 mM. The Activity (Mus musculus [7]) was 7.07%, the Activity (Mus musculus [8]) was 6.75% and the Activity (Mus musculus [9]) was 46.5. It also gave an Activity (Mus musculus [10]) of 7.05 mM, an Activity (Mus musculus [11]) of 5.55 mM and an Activity (Mus musculus [12]) of 0.82 mM. For the same compound, the Activity (Mus musculus [13]) was 2.39 mM, the Activity (Mus musculus [14]) was 88.8 µM and the Activity (Mus musculus [15]) was 70.4 µM. The Activity (Mus musculus [16]) was 12.7 mM, the Activity (Mus musculus [17]) was “Active” and the Activity (Mus musculus [18]) was “Active”. The Activity (Mus musculus [19]) was “Active”, the Activity [20] was 11.9 mL/day and the Activity [21] was 3.52 g. For the same compound, the Activity [22] was 2.53 g, the Activity (Mus musculus [23]) was “Active” and the Activity (Mus musculus [24]) was “inactive”. For the same compound, the Activity (HepG2 [25]) was “Dose-Dependent Effect”, the Activity (HepG2 [26]) was “Non-Toxic” and the Activity (HepG2 [27]) was “Dose-Dependent Effect”.
